Measured values from different studies.
Lines come from different studies, so protocols differ.

| SMILES | cell line | test | setting | IC50 |
| --- | --- | --- | --- | --- |
| CCOc1cc(OCC)cc(C(=O)O[C@@H]2CN3Cc4c(cc5c(c4OC)OCO5)[C@@]24C=C[C@H](OC)C[C@@H]34)c1 | MOLT-4 | cell growth or viability, WST-1 |  | 7.6 µM |
| O=C(O)/C=C/c1ccc(O)c(O)c1 | PaCa-2 | cell growth or viability, MTT |  | 5.1 µM |
| COc1cc2c(=O)n(CCN(C)C)c3c4cc5c(cc4ncc3c2cc1OC)OCO5 | RPMI 8402 | cell growth or viability, MTT | 96 h | 0.002 µM |
| Cc1[nH]c(/C=C2\C(=O)Nc3ccc(S(=O)(=O)N(C)c4cccc(Cl)c4)cc32)c(C)c1C(=O)N1CCN(C)CC1 | Rh4 | cell growth or viability | 72 h | 2.21 µM |
| O=C(O)C(c1c[nH]c2ccccc12)c1c[nH]c2ccccc12 | LNCaP | cell growth or viability, MTT | 48 h | > 100 µM |
| N#CCCCC1=CC2C=CC=CC1C2C1CCCCC1=O (stereo not shown) | Jurkat | cell growth or viability, flow cytometry |  | 0.069 µM |
| CO[C@@H](C[C@H]1C(C)=CC[C@@H]2[C@]3(C)C[C@H](O[C@@H]4O[C@@H](C)[C@H](OC(=O)c5cccc(O)c5)[C@@H](O[C@@H]5O[C@H](CO)[C@@H](O)[C@H](O)[C@H]5NC(C)=O)[C@H]4O)[C@@H](O)C(C)(C)[C@H]3CC[C@]21C)[C@H](N)C(=O)O | LN-229 | cell growth or viability, ATP luminescence | 6 days | 0.13 µM |
| O=c1c(O[C@@H]2O[C@H](CO)[C@H](O)[C@H](O)[C@H]2O)c(-c2ccc(O)c(O)c2)oc2cc(O)cc(O)c12 | SW780 | cell growth or viability, ATP luminescence | 72 h | 136 µM |
| C[C@@H](Oc1cc(-c2cnn(C3CCNCC3)c2)cnc1N)c1c(Cl)ccc(F)c1Cl | Rh4 | cell growth or viability | 72 h | 0.58 µM |
| Oc1ccc(C(c2c[nH]c3ccccc23)c2c[nH]c3ccccc23)cc1 | LNCaP | cell growth or viability, MTT | 48 h | > 100 µM |
| COc1ccc(C(=O)O[C@@H]2CN3Cc4c(cc5c(c4OC)OCO5)[C@@]24C=C[C@H](OC)C[C@@H]34)cc1OC | MOLT-4 | cell growth or viability, WST-1 |  | 7.4 µM |
| CC(=O)c1ccc(N=Nc2c(C(=O)O)cc(O)c(O)c2O)cc1 | PaCa-2 | cell growth or viability, MTT |  | 12 µM |
| CC(C)(C)OC(=O)NCCOc1cc(NC(=O)c2cnccn2)c2ncccc2c1 | MIA PaCa-2 | cell growth or viability, MTT | 72 h | < 1 µM |
| COc1nc(OCc2cccc(-c3ccccc3)c2C)ccc1CNCCNC(C)=O | MC-38 | cell growth or viability, MTT |  | 2.9 µM |
| CC(=O)c1ccc(/N=N/c2cc(/C=C/C(=O)O)ccc2O)cc1 | PaCa-2 | cell growth or viability, MTT |  | > 50 µM |
| C[C@H](Nc1ncnc2nc[nH]c12)c1cc2cccc(Cl)c2c(=O)n1-c1ccccc1 | CD4+ T | lymphocyte proliferation, inhibitor |  | 0.1 µM |

| SMILES | cell line | test | setting | IC50 |
| --- | --- | --- | --- | --- |
| COc1cc(-c2oc3cc(O)cc(O)c3c(=O)c2O)ccc1O | SW780 | cell growth or viability, ATP luminescence | 72 h | 12.5 µM |
| Cc1c[nH]c(/C=C2\C(=O)Nc3ccccc32)c1CCC(=O)O | SW780 | cell growth or viability, MTT | 5 days | 6 µM |
| O=C(O)c1ccc(C(c2c[nH]c3ccccc23)c2c[nH]c3ccccc23)cc1 | LNCaP | cell growth or viability, MTT | 48 h | 21 µM |
| COc1cc(-c2[o+]c3cc(O)cc(O)c3cc2O[C@@H]2O[C@H](CO)[C@@H](O)[C@H](O)[C@H]2O)ccc1O | SW780 | cell growth or viability, ATP luminescence | 72 h | 137 µM |
| CC(C)C[C@H](NC(=O)[C@H](Cc1ccccc1)NC(=O)c1cnccn1)B(O)O | COV434 | cell growth or viability, ATP luminescence |  | 0.016 µM |
| COc1cc2nccc(Oc3ccc(NC(=O)C4(C(=O)Nc5ccc(F)cc5)CC4)cc3)c2cc1OC | Rh4 | cell growth or viability | 72 h | 3.09 µM |
| O=C(O)c1cc(O)c(O)c(O)c1 | PaCa-2 | cell growth or viability, MTT |  | 17.5 µM |
| COc1cc(Nc2nccc(-c3cnn4nc(OC)ccc34)n2)cc(C(F)(F)F)c1 | LN-229 | cell growth or viability, ATP luminescence |  | 0.58 µM |
| COc1cc(Nc2nc(C#N)cc3c(-c4ccccc4)n[nH]c23)cc(OC)c1OC | MIA PaCa-2 | cell growth or viability, MTS | 48 h | 3 µM |
| OC[C@H]1O[C@@H](Oc2cc3c(O)cc(O)cc3[o+]c2-c2ccc(O)c(O)c2)[C@H](O)[C@@H](O)[C@H]1O | SW780 | cell growth or viability, ATP luminescence | 72 h | 84.5 µM |
| CC/C(=C(\c1ccc(O)cc1)c1ccc(OCCN(C)C)cc1)c1ccccc1 | T47D | cell growth or viability | 5 days | 2.16 µM |
| O=C1CCCCC1C1C2C=CC=CC1/C(=C/c1ccccc1)C2 (stereo not shown) | Jurkat | cell growth or viability, flow cytometry |  | 0.082 µM |
| NCc1cc2c(-c3ccccc3)n[nH]c2c(Nc2ccccc2)n1 | MIA PaCa-2 | cell growth or viability, MTS | 48 h | 2.3 µM |
| FC(F)(F)c1ccc(C(c2c[nH]c3ccccc23)c2c[nH]c3ccccc23)cc1 | LNCaP | cell growth or viability, MTT | 48 h | 13 µM |
| O=C1CCCCC1C1C2C=CC=CC1C(CCCCOC1CCCCO1)=C2 (stereo not shown) | Jurkat | cell growth or viability, flow cytometry |  | 0.135 µM |
